# Experimental data published in ChEMBL document CHEMBL2146365, “Design and synthesis of EGFR dimerization inhibitors and evaluation of their potential in the treatment of psoriasis” (Bioorg Med Chem, 2012).
# Calls of active or inactive are those of the source. The rule behind the calls is not given here.
# What was measured:
# [1] = Growth inhibition of HPV-16 transformed human CCD-1106 cells after 72 hrs by MTT assay; format: functional; details: CCD-1106, 72 h
# How it was run: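 Cells were seeded at 10,000 cells/well in keratinocyte serum-free medium with L-glutamine, bovine pituitary extract and EGF, at 37 °C under 5% CO2, and attached overnight. Eight drug concentrations were run with six in-plate replicates, DMSO <1%, for 72 h. MTT (0.5 mg/ml) was added for 2 h, formazan was dissolved in 90% isopropanol/10% DMSO and A590 was read. Growth is expressed relative to the untreated control.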
# [2] = Antioxidant activity in bovine brain assessed as inhibition of iron-ascorbate-induced lipid peroxidation by thiobarbituric acid test; format: functional, tissue-based, Bos taurus
# How it was run: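 Hit compounds were tested for inhibition of lipid peroxidation by the thiobarbituric acid (TBA) assay. Propyl gallate served as the standardizing positive control, tested at 100 µM.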
# [3] = molecular target: Epidermal growth factor receptor (Homo sapiens) (UniProt P00533); assay: Inhibition of EGFR-mediated ERK2 phosphorylation in HPV-16 transformed human CCD-1106 cells at 116.8 uM after 30 mins by densitometric analysis; format: cell-based
# Epidermal growth factor receptor (Homo sapiens), sequence (P00533 whole entry): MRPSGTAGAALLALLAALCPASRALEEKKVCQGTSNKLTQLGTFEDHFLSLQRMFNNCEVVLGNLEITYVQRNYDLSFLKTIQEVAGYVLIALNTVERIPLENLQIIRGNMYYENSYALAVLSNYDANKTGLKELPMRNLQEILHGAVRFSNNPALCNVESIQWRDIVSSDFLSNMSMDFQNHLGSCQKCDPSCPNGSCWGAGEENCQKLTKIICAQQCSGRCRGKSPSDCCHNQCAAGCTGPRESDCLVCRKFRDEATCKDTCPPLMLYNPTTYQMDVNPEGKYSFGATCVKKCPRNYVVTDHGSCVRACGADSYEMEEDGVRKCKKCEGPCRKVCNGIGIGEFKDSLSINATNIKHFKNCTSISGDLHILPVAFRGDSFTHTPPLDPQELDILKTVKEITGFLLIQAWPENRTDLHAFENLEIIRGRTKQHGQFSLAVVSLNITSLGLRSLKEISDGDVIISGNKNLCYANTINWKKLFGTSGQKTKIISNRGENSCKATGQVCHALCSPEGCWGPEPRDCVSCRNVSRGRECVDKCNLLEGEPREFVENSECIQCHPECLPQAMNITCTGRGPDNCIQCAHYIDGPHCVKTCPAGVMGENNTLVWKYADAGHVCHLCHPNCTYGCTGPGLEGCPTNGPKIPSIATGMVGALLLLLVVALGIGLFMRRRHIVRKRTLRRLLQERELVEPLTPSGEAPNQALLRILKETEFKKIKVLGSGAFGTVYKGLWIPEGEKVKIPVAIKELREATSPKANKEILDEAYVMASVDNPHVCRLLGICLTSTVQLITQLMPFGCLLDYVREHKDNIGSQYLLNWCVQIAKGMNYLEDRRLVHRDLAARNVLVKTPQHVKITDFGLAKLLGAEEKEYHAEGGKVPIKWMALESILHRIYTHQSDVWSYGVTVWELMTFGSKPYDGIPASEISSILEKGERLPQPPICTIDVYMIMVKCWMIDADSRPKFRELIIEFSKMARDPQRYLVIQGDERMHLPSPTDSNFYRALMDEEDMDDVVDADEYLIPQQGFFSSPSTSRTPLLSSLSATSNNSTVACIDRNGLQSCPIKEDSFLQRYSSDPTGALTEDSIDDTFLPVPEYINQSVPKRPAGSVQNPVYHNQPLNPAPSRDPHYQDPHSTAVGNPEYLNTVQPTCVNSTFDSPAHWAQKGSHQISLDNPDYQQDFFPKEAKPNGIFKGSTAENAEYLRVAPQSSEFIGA
# How it was run: (§1)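 CCD-1106 cells were treated with compound for 30 min at 37 °C, then stimulated with EGF. Lysates were separated by SDS-PAGE, blotted to nitrocellulose and blocked in 3% BSA/NaTT. Blots were probed with p-ERK (E-4) or p-p38 (D-8) antibodies, detected by ECL and quantified by densitometry.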
# [4] = molecular target: Epidermal growth factor receptor (Homo sapiens) (UniProt P00533); assay: Inhibition of EGFR-mediated p38 phosphorylation in HPV-16 transformed human CCD-1106 cells at 116.8 uM after 30 mins by densitometric analysis; format: cell-based; how it was run: as §1
# [5] = Growth inhibition of HPV-16 transformed human CCD-1106 cells after 72 hrs by neutral red uptake assay; format: functional; details: CCD-1106, 72 h
# How it was run: (§2)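 Neutral red uptake assay over 72 h. Cells were seeded at 10,000 cells/well and attached overnight, then exposed to eight concentrations with six replicates (DMSO <1%). CCD-1106 were grown in keratinocyte SFM with supplements. HaCaT were grown in DMEM with 10% FBS and 2 mM L-glutamine. NHEK (pooled adult) were grown in keratinocyte growth medium with supplement. Values are means, n = 6, against the untreated control.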
# HaCaT [6] = assay: Growth inhibition of human HaCaT cells after 72 hrs by neutral red uptake assay; format: functional; how it was run: as §2
# U-937 = assay: Growth inhibition of human U937 cells after 72 hrs by Cell Titer 96 aqueous one solution assay; format: functional
# How it was run: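 Cells were grown in RPMI with 10% FBS, 2 mM L-glutamine and penicillin/streptomycin. They were seeded at 10,000 cells/well in round-bottom plates and exposed to compounds for 72 h (eight concentrations, six replicates). Cell Titer 96 AQueous One reagent was then added for 3 h at 37 °C and absorbance was read at 492 nm. Values are means, n = 6.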
# [7] = Cytotoxicity against HPV-16 transformed human CCD-1106 cells assessed as cell viability after 6 hrs by MTT assay; format: functional; details: CCD-1106, 6 h, read-out: LD50 (the source's name)
# How it was run: (§3)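 Cells were plated at 10,000/well, attached overnight, and exposed 6 or 24 h to eight drug concentrations with six in-plate replicates (DMSO <1%). MTT (0.5 mg/ml in PBS) was added for 2 h at 37 °C, then dissolved in 90% isopropanol/10% DMSO, and A590 was read. Values were corrected against untreated controls. LD₅₀ is reported as mean ± S.E.M., n = 3.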
# [8] = Cytotoxicity against HPV-16 transformed human CCD-1106 cells assessed as cell viability after 24 hrs by MTT assay; format: functional; details: CCD-1106, 24 h, read-out: LD50 (the source's name); how it was run: as §3
# HaCaT [9] = assay: Cytotoxicity against human HaCaT cells assessed as cell viability after 6 hrs by MTT assay; format: functional; details: read-out: LD50 (the source's name); how it was run: as §3
# HaCaT [10] = assay: Induction of apoptosis in human HaCaT cells assessed as early phase apoptotic cells at 111.6 uM after 9 hrs by AnnexinV-FITC/propidium iodide based FACS flow cytometry; format: functional
# How it was run: (§4)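 HaCaT cells at 10^6 cells/ml were attached overnight and exposed to vehicle, 111.6, 223.2 or 446 µM for 9 h. Cells were then trypsinized, washed in ice-cold PBS and stained with Annexin V-FITC/PI. FACScan analysis used FL1/FL2, 10,000 events per sample, scatter gating, and quadrants set with single-stain controls. Runs were in triplicate and results are means of two experiments.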
# HaCaT [11] = assay: Induction of apoptosis in human HaCaT cells assessed as late phase apoptotic/necrotic cells at 111.6 uM after 9 hrs by AnnexinV-FITC/propidium iodide based FACS flow cytometry; format: functional; how it was run: as §4
# HaCaT [12] = assay: Induction of apoptosis in human HaCaT cells assessed as early phase apoptotic cells at 446 uM after 9 hrs by AnnexinV-FITC/propidium iodide based FACS flow cytometry; format: functional; how it was run: as §4
# HaCaT [13] = assay: Induction of apoptosis in human HaCaT cells assessed as late phase apoptotic/necrotic cells at 446 uM after 9 hrs by AnnexinV-FITC/propidium iodide based FACS flow cytometry; format: functional; how it was run: as §4
# HaCaT [14] = assay: Induction of apoptosis in human HaCaT cells assessed as late phase apoptotic/necrotic cells at 223.2 uM after 9 hrs by AnnexinV-FITC/propidium iodide based FACS flow cytometry; format: functional; how it was run: as §4
# HaCaT [15] = assay: Induction of apoptosis in human HaCaT cells assessed as viable cells at 223.2 uM after 9 hrs by AnnexinV-FITC/propidium iodide based FACS flow cytometry; format: functional; details: read-out: Activity; how it was run: as §4
# HaCaT [16] = assay: Induction of apoptosis in human HaCaT cells assessed as activation of caspase 3/7 at 55.8 uM after 12 hrs; format: functional, cell-based
# How it was run: (§5)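 HaCaT cells were seeded at 10,000 cells/0.2 ml/well, attached overnight and exposed to compound (56–446 µM) for 12 h. Caspase-3/7 activity was measured with the Apo-ONE homogeneous kit, fluorescence 499/521 nm, in triplicate, with medium-only background wells. MTT viability was run in parallel. Results are means of two experiments, t-test against control.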
# HaCaT [17] = assay: Induction of apoptosis in human HaCaT cells assessed as activation of caspase 3/7 after 12 hrs; format: functional, cell-based; how it was run: as §5
# HaCaT [18] = assay: Induction of necrosis in human HaCaT cells after 12 hrs by electron microscopy; format: functional, cell-based
# HaCaT [19] = assay: Cytotoxicity against human HaCaT cells assessed as LDH release after 24 hrs by CYTOX-96 assay; format: functional; details: read-out: LD50 (the source's name)
# How it was run: (§6)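 LDH release was read with the CytoTox 96 kit following the kit protocol after 6 or 24 h drug exposure. Cells were seeded at 10,000/well and attached overnight. Eight concentrations were run with six in-plate replicates; DMSO was <1% in all wells, with medium-only blanks. LD₅₀ is reported as mean ± S.E.M., n = 6. CCD-1106 were grown in supplemented keratinocyte SFM; HaCaT in DMEM/10% FBS.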
# [20] = Cytotoxicity against HPV-16 transformed human CCD-1106 cells assessed as LDH release after 6 hrs by CYTOX-96 assay; format: functional; details: CCD-1106, 6 h, read-out: LD50 (the source's name); how it was run: as §6
# [21] = Cytotoxicity against HPV-16 transformed human CCD-1106 cells assessed as LDH release after 24 hrs by CYTOX-96 assay; format: functional; details: CCD-1106, 24 h, read-out: LD50 (the source's name); how it was run: as §6
# HaCaT [22] = assay: Induction of apoptosis in human HaCaT cells assessed as viable cells at 446 uM after 12 hrs by MTT assay
structure (smiles),measurement,setting,value
CCOc1cc(/C=N\Nc2nc3c(c(=O)n(C)c(=O)n3C)n2Cc2ccccc2)ccc1O,GI50,[1]; read-out: GI50,2.69 µM
same,GI50,[1]; read-out: pGI50 (converted),2.69 µM
same,IC50,[2],8 µM
same,inhibition,[3],33%
same,inhibition,[4],11%
same,GI50,[5],9 µM
same,GI50,HaCaT [6],22 µM
same,growth inhibition (GI),U-937,Dose-dependent effect
same,GI50,"U-937; U-937, 72 h",46 µM
same,CC50,[7],234 µM
same,CC50,[8],112 µM
same,CC50,HaCaT [9],440 µM
same,Activity,HaCaT [10],12%
same,Activity,HaCaT [11],6%
same,Activity,HaCaT [12],24%
same,Activity,HaCaT [13],15%
same,Activity,HaCaT [14],10%
same,viability at 223.2 µM,HaCaT [15],73%
same,Activity,HaCaT [16],Active
same,Activity,HaCaT [17],Dose-dependent effect
same,Activity,HaCaT [18],inactive
same,CC50,HaCaT [19],446 µM
same,CC50,[20],> 446 µM
same,CC50,[21],> 446 µM
same,viability at 446 µM,HaCaT [22],62%
